From PubChem
E-sel inducer: E-selectin induction on HUVECs; HUVEC E-selectin immunofluorescence imaging; normalized: neutral wells 0, TNF-alpha wells 100; P16581; activation, % at 7.58 µM; hit rate 0.37% among 260,000;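 active = mean E-selectin-positive cell signal at least 10% of the positive control, reached in at least 60% of replicates, without over 20% cell loss; inconclusive = no rule given, readout overlaps actives, possibly toxicity-flagged; inactive = the rest, including those meeting only one limit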
Target sequence (P16581 whole entry, looked up): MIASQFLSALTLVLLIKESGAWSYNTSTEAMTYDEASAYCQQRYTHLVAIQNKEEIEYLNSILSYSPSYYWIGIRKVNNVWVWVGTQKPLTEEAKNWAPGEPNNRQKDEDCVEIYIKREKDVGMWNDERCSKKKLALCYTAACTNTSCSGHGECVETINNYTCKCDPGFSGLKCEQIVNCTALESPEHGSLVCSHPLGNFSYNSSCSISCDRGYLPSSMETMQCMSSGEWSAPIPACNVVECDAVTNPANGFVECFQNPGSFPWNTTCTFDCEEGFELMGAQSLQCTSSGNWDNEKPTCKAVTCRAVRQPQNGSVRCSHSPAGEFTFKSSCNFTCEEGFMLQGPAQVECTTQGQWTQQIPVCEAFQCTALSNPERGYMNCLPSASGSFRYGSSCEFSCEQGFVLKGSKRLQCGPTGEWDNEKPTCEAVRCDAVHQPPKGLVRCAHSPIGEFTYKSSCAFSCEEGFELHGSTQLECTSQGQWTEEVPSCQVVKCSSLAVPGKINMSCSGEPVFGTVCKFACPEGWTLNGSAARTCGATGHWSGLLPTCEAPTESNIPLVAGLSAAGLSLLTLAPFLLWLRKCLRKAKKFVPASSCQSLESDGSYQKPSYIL
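System: HUVEC / Compound: single concentration / Signal: immunofluorescence imaging / Read-out: percent E-selectin-positive cells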
C2C12 statin: protects C2C12 myotubes from simvastatin toxicity | hit rate 0.78% among 330,000 | rescue of ATP level, % at 7.49 µM | ATP luminescence, 48 h; scaled: DMSO 0, geranylgeraniol control 100;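 active = mean ATP rescue above about 67%, or every replicate alone reaching that limit, limit read from the data, passing the limit was not always enough; inconclusive = no clear call, values can overlap the other calls; inactive = mean under the limit and some replicate under it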;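 note: myotubes were challenged with 10 µM simvastatin during compound exposure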
DENV2 CPE rescue: inhibitors of DENV2 cytopathic effect | DENV2-infected cells, cytopathic effect rescue, plate reader | CPE inhibition, % at 9.99 µM | hit rate 1.7% among 350,000 | AID 651640; in the data active = CPE inhibition above about 20%, passing the limit was not always enough; inconclusive = no clear call, values can overlap the other calls; tested in BHK-21 cells;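 note: 0% = median of neutral control wells and 100% = median of positive control wells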
Numbers without * were called inactive; ? = inconclusive; / = not tested or not shown. Shown are actives, neighbours in structure and some others; about 2.2% of the full set was active somewhere.

SMILES	E-sel inducer	C2C12 statin	DENV2 CPE rescue
COC(=O)C(CC#Cc1ccc2c(c1)[C@]1(C(=O)N2)[C@H](C(=O)N2CCN(c3ncccn3)CC2)[C@H]2C(=O)O[C@H](c3ccccc3)[C@H](c3ccccc3)N2[C@@H]1c1ccc(O)cc1)C(=O)OC	/	/	1.8
Cc1ccc(CNC(=O)CCCCn2c(=O)[nH]c3ccsc3c2=O)cc1	-0.1	18.4	8.4
COc1cc(-c2nnc(SCC#CCO)o2)cc(OC)c1OC	/	114.4*	/
CO[C@@H]1CN(C)C(=O)c2cc(NC(=O)c3ccc(F)cc3)ccc2OC[C@@H](C)N(C(=O)CC2CC2)C[C@H]1C	-0.2	2.1	/
COc1ccc(NC(=O)N(C)C[C@H]2Oc3c(NC(=O)CCCCCC(=O)Nc4ccccc4N)cccc3C(=O)N([C@H](C)CO)C[C@@H]2C)cc1	-0.2	/	7.7
O=C(c1cccnc1)N1CC[C@@H]2[C@@H](CO)Nc3ccc(C4=CCCCC4)cc3[C@@H]21	0.1	-2.5	?
C[C@@H]1CN([C@H](C)CO)C(=O)c2cc(N(C)C)ccc2O[C@@H](C)CCCCO[C@@H]1CN(C)C(=O)CCC(F)(F)F	-0.3	-2.3	105.6*
COC(=O)c1ccc(NC(=O)CSc2n[nH]c(-c3ccncc3)n2)cc1	/	76.8*	/
Cc1noc(C)c1S(=O)(=O)Nc1ccc2c(c1)C(=O)N([C@H](C)CO)C[C@H](C)[C@H](CN(C)Cc1ccc(C(=O)O)cc1)OCCCC[C@@H](C)O2	0.0	/	50.4*
O=C(CN1CCCC1)NCC12CC3CC(CC(C3)C1)C2	/	-9.5	/
CCS(=O)(=O)N1CCC2(CC1)CN(C)[C@H](CO)c1c2c2ccc(OC)cc2n1C	0.3	/	-0.3
COc1ccc(NC(=O)Nc2ccc3c(c2)C(=O)N([C@@H](C)CO)C[C@@H](C)[C@H](CN(C)S(=O)(=O)c2ccc(C)cc2)OCCCC[C@@H](C)O3)cc1	-0.3	/	1.3
O=C(CN1CCOCC1)N1CC2(C1)[C@@H](c1ccccc1)[C@@H](CO)N2Cc1cccc(F)c1	-0.1	/	6.6
O=C(c1cccc(F)c1)N1C[C@@H]2[C@H](c3ccccc31)[C@H](CO)N2C(=O)C1CCOCC1	-0.9	-16.3	22.6*
O=C(C[C@H]1CC[C@@H]2[C@H](COC[C@@H](O)CN2S(=O)(=O)c2ccc(Cl)cc2)O1)NCc1ccncn1	0.1	-2.6	0.3
Cn1nc(C(=O)NNC(=O)c2cccc(Cl)c2)c2ccccc2c1=O	/	-4.6	66.9*
Cc1ccc([C@H]2N[C@]3(CCCN(Cc4ccco4)C3=O)[C@H]3C(=O)N(C)C(=O)[C@@H]23)cc1	/	-1.6	59.5*
O=C(O)C[C@@H]1CC[C@@H](NC(=O)c2ccncc2)[C@H](CO)O1	0.2	1.4	3.1
COc1ccc(NC(=O)C2CCN(S(=O)(=O)c3cccc4cccnc34)CC2)cc1OC	/	-9.5	-6.0
CCCNC(=O)N1C[C@H]2[C@@H](c3ccccc31)[C@H](CO)N2Cc1cc(F)ccc1F	0.4	39.1	-1.8
C[C@H](NC(=O)C[C@@H]1CC[C@H]2[C@@H](COC[C@H](O)CN2C(=O)Nc2ccccc2)O1)c1ccccc1	0.0	1.9	30.5*
Cn1nc(C(F)(F)F)c(-c2ccc(Br)cc2)c1NC(=O)CSCC(=O)O	0.1	/	58.1*
O=c1[nH]c(-c2ccncc2)nc2ccccc12	/	9.9	/
Cc1noc(C)c1NC(=O)N(C)C[C@H]1Oc2c(cccc2N(C)C)C(=O)N([C@@H](C)CO)C[C@@H]1C	0.0	-31.7	24.5*
C[C@@H]1CN([C@@H](C)CO)C(=O)c2cc(NC(=O)Nc3ccccc3)ccc2O[C@@H](C)CCCCO[C@H]1CN(C)C(=O)C1CCCCC1	1.0	/	8.7
SMILES	E-sel inducer	C2C12 statin	DENV2 CPE rescue
CCCC#Cc1ccc(CC[C@H]2O[C@H]3CC[C@H](CO)O[C@H]3C[C@H]2n2cc(C(C)(C)O)nn2)cc1	/	/	13.5
CCOC(=O)C[C@@H]1OC2CCCCC2N1S(=O)(=O)c1ccc(C)cc1 (some centres not stated)	-4.5	/	-2.8
CC(C)NC(=O)Nc1ccc2c(c1)C(=O)N([C@H](C)CO)C[C@@H](C)[C@H](CN(C)C(=O)c1ccncc1)OCCCC[C@@H](C)O2	-0.1	/	-0.7
O=C(N[C@H]1CC[C@@H](CCNS(=O)(=O)c2ccccc2Cl)O[C@H]1CO)c1ccc(F)cc1	2.2	-4.0	3.2
CC(C)(C)OC(=O)C(Cc1ccc(OC(C)(C)C)cc1)NC(=O)CNC(=O)OCc1ccccc1 (configuration not stated)	-0.5	/	76.7*
O=C(Cc1ccccc1)N1C[C@H]2[C@@H](c3ccccc31)[C@@H](CO)N2C(=O)C1CC1	-0.1	1.4	24.9*
C[C@H]1CN([C@@H](C)CO)C(=O)c2cc(NS(=O)(=O)c3cn(C)cn3)ccc2O[C@H]1CN(C)S(C)(=O)=O	9.8	46.8	5.0
O=C(NCC[C@H]1CC[C@@H](NC(=O)c2cccnc2)[C@H](CO)O1)Nc1ccc(F)cc1	1.3	4.9	20.6*
COC1=CC(=O)OC(c2cccc(Cl)c2)C1 (configuration not stated)	0.0	/	-8.5
O=C1c2ccccc2NC(c2cccc(F)c2)N1Cc1ccccc1 (configuration not stated)	0.2	8.6	17.8
COc1ccc(S(=O)(=O)Nc2ccc3c(c2)CC(=O)N([C@H](C)CO)C[C@@H](C)[C@@H](CN(C)Cc2ccc(Oc4ccccc4)cc2)O3)cc1	-0.3	23.0	1.9
Cc1ccc(C(=O)Cn2c3[n+](c4ccccc42)CC(O)CS3)cc1 (configuration not stated)	-1.7	6.8	0.2
CCC(C)[C@H]1CNCCN1CCc1cc(C(F)(F)F)cc(C(F)(F)F)c1 (some centres not stated)	0.0	-11.9	43.9*
N#Cc1cc2c(nc1SCC(=O)N1CCCCC1)CCCC2	/	2.9	/
C[C@@H]1CN([C@@H](C)CO)C(=O)c2cc(NC(=O)Cc3cn(C)c4ccccc34)ccc2O[C@@H]1CN(C)S(=O)(=O)c1cn(C)cn1	/	18.6	0.4
C[C@H]1CN([C@@H](C)CO)C(=O)Cc2cc(NC(=O)Nc3ccc(C(F)(F)F)cc3)ccc2O[C@H]1CN(C)S(=O)(=O)c1cccs1	2.5	-92.0	-1.7
CN(C1CCCC1)C1CCN(C(=O)CNC(=O)/C=C/c2ccc(F)cc2)CC1	-0.4	-3.6	-8.6
Cc1noc(C)c1S(=O)(=O)Nc1ccc2c(c1)C(=O)N([C@@H](C)CO)C[C@H](C)[C@@H](CN(C)Cc1ccncc1)OCCCC[C@@H](C)O2	2.7	/	22.0*
O=C(C[C@@H]1C=C[C@H](NC(=O)C2CC2)[C@H](CO)O1)NCCCN1CCOCC1	5.4	-1.0	0.9
C[C@@H]1CCCCO[C@H](CN(C)C(=O)CCCN(C)C)[C@H](C)CN([C@H](C)CO)C(=O)c2cc(NC(=O)c3ccccc3)ccc2O1	-0.4	18.3	17.8
CN(C)C(=O)C[C@@H]1CC[C@@H]2[C@H](COC[C@H](O)CN2C(=O)C2CC2)O1	-0.1	1.4	18.7
CCCCC[C@@H](/C=C/C1C(=O)C=C[C@H]1C/C=C\CCCC(=O)OC)OC(C)=O (some centres not stated)	/	6.8	25.4*
C[C@@H]1CN([C@@H](C)CO)C(=O)c2cc(NC(=O)Nc3ccccc3)ccc2O[C@H]1CN(C)Cc1ccc(C(F)(F)F)cc1	0.4	-26.8	21.4*
